# Where a SMILES comes first, the peptide text is derived from it. [ ]: non-standard residue; d: D form. The star is where a group is joined. X1 = O=C(O)CN1CCN(CC(=O)O)CCN(CC(=O)NCCN2C(=O)CC(*)C2=O)CCN(CC(=O)O)CC1
# Assays:
# [1] = Biodistribution of ^68Ga-DOTA-RGD in MGC-803 tumor-bearing mice; type: in vivo; settings: BALB/c nude, mouse, tumor (MGC-803 xenograft), iv, 10 MBq, total radioactivity
# How it was run: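 Female BALB/c nude mice (4–5 weeks, SPF) bearing s.c. right-shoulder xenografts of 5 × 10^6 MGC-803 cells in PBS; cells grown in DMEM/10% FBS, 37 °C, 5% CO2. Injected 10 MBq radiotracer (740 MBq/μmol), killed at 60 and 180 min. Blocking by co-injection of excess unlabelled thiol peptide (50 mg/kg), 180 min. Ten tissues weighed and gamma-counted, expressed as %ID/g; n = 3.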
# inflamed tissue = assay: Biodistribution of ^68Ga-DOTA-BSA in the turpentine oil inflammation model; type: in vivo, mice; settings: 5–10 MBq, mean ± SD, n = 3
# How it was run: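 Inflammation induced by s.c. injection of 30 μL turpentine oil into the right thigh of female mice (4–5 weeks old). Radiolabelled albumin tracer (5–10 MBq; 130 MBq/μmol) injected. Mice killed under anaesthesia at 30 and 60 min post-injection. Inflamed tissue and organs collected, weighed, gamma-counted, and expressed as %ID/g. n = 3, mean ± SD.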
Compound,tissue uptake at 1 h [1] [%ID/g],tissue uptake at 3 h [1] [%ID/g],uptake in inflammatory tissues (inflamed tissue; 0.5 h after injection) [% ID/g],uptake in inflammatory tissues (inflamed tissue; 1 h after injection) [% ID/g]
"N=C(N)NCCC[C@@H]1NC(=O)[C@H](CSC2CC(=O)N(CCNC(=O)CN3CCN(CC(=O)O)CCN(CC(=O)O)CCN(CC(=O)O)CC3)C2=O)NC(=O)[C@H](CCCCN)NC(=O)[C@@H](Cc2ccc(O)cc2)NC(=O)[C@H](CC(=O)O)NC(=O)CNC1=O (stereo partly shown) [^68Ga-DOTA-RGD, metal not drawn] (cyclo(RGD[dY]KC(X1)))",4.31 ± 0.93,8.3 ± 0.92,,
^68Ga-DOTA-BSA: ^68Ga-labeled DOTA-Mal conjugated to DTT-treated bovine serum albumin (HS-BSA),,,4.32 ± 1.10,6.50 ± 0.40
